HePTP inh: human HePTP phosphatase inhibition | P35236 | recombinant HePTP phosphatase activity, OD absorbance | inhibition, % at 20 µM | 110,000 compounds, 0.64% hits | AID 521; in the data active means inhibition above about 50%;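 further: plate controls were vehicle for no effect and reference inhibitor for full effect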
JNK3 blocker: blocks human JNK3 kinase activity | P53779 | purified JNK3 kinase activity, HTS | inhibition, % at 8 µM | 60,000 compounds, 0.61% hits; in the data active means inhibition above about 17%;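 further: 0% = DMSO and 100% = reference inhibitor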
Target sequence (P53779 whole entry, looked up): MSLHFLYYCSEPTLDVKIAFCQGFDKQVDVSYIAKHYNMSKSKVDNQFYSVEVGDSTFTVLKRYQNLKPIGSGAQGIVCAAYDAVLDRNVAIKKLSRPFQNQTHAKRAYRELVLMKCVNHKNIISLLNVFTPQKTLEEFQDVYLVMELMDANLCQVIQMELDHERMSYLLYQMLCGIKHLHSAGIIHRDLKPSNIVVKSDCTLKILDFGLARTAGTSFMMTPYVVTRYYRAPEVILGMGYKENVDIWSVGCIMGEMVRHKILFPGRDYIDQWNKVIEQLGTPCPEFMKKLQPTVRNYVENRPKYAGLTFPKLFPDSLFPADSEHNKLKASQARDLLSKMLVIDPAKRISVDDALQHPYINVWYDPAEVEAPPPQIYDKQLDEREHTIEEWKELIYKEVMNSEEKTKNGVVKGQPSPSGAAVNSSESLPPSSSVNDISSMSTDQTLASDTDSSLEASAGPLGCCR
HEK293 NFkB inh: inhibitors of the PMA/ionomycin-induced NF-kB reporter in HEK293 cells; HEK-293 NF-kB luciferase reporter, luminescence; inhibition, % at 3 µM; 62,000 compounds, 0.21% hits; AID 465;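 active means inhibition above the mean of all tested compounds plus 3 SD, cut at about 40% in these data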;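 further: 0% = stimulated DMSO wells and 100% = 10 µM reference inhibitor 5653914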
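Material: HEK-293 cells with stable firefly luciferase reporter driven by four HIV NF-kB elements / Also added: PMA plus ionomycin mix as NF-kB-activating stimulus / Compound dosing: 3 µM once, 0.30% DMSO / Times: 1 h pretreatment, 16 h stimulation, 37 °C / Signal: luminescence / Evaluation: per-plate % inhibition versus controls / Benchmarks: DMSO and 10 µM reference inhibitor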
MMP-13 inhibitor: MMP13 (human) collagenase inhibition. P45452. MMP-13 fTHP FRET cleavage, Mca fluorescence. inhibition, % at 4 µM. 65,000 compounds, 0.07% hits. AID 570;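 active means inhibition above the mean of compound-free control plate wells plus 3 SD, cut at about 14% in these data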;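 further: 0% = DMSO wells and 100% = wells with reference MMP-13 inhibitor after basal subtraction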
An asterisk follows results filed as active; ! = not active in a repeat. Hits are enriched below; roughly 0.93% of the tested compounds scored in any of these assays.

Results for COC(=O)C(C(=O)OC)=C(/C=C/C=C/N(C)C)N(C)C ?
HePTP inh: -4; JNK3 blocker: -10; HEK293 NFkB inh: 9; MMP-13 inhibitor: -7

What do the screens show for `O=C(CC1Nc2ccccc2NC1=O)Nc1cccc(C(=O)O)c1` (centres undefined)?
HePTP inh: 52*

Results for CCCC1=NN2C(=N)/C(=C/c3ccc(-c4ccc([N+](=O)[O-])cc4Br)o3)C(=O)N=C2S1 ?
HePTP inh: 76*

How did N=C1S/C(=C\c2ccc(-c3cccc([N+](=O)[O-])c3)o2)C(=O)N1c1ccc2c(c1)OCO2 do in these assays?
HePTP inh: 3

How did C=CCc1cccc2cc(C(=O)Nc3ccc(OCC)cc3)c(=O)oc12 do in these assays?
HePTP inh: 9

What do the screens show for `Cc1ccc(C)n1Cc1ccc(C(=O)O)cc1`?
HePTP inh: 104*!; JNK3 blocker: -8; MMP-13 inhibitor: 4

How did CN(C)c1ccc(-c2nn3c(-c4ccccc4Cl)nnc3s2)cc1 do in these assays?
JNK3 blocker: 4; HEK293 NFkB inh: 34; MMP-13 inhibitor: -88

What do the screens show for `O=C(CN1C(=O)/C(=C/c2ccccc2)SC1=S)Nc1cccc(O)c1`?
HePTP inh: -9

How did CCC(=O)Oc1ccc2c(C)cc(=O)oc2c1I do in these assays?
HePTP inh: -4

What do the screens show for `CCCN1Cc2cccc(C(=O)NCc3ccc4c(c3)OCO4)c2C1=O`?
HePTP inh: -3; JNK3 blocker: 24*; HEK293 NFkB inh: 10; MMP-13 inhibitor: 5

What do the screens show for `C=CCN=C1CC(C)(C)CC(=O)/C1=C(/O)CCC`?
HePTP inh: 102*

Results for Cc1cccc(/N=C/c2c(O)[nH]c3ccccc23)n1 ?
HePTP inh: 1; JNK3 blocker: 30*; HEK293 NFkB inh: -16; MMP-13 inhibitor: 1

How did Cc1ccc(NC(=O)N(Cc2ccccc2)C(C)C2CC2)cc1 (centres undefined) do in these assays?
HePTP inh: 102*

Results for O=C(c1ccc(Cl)cc1)N1CCN(c2ccc([N+](=O)[O-])cc2C(F)(F)F)CC1 ?
HePTP inh: 2

How did O=C1NN(c2ccc(I)cc2)C(=O)/C1=C\c1ccccc1O do in these assays?
HePTP inh: 92*

Results for NC1=NC(=O)/C(=C\c2ccc(-c3ccc([N+](=O)[O-])cc3)o2)S1 ?
HePTP inh: 64*

How did CC(C)CC(=O)NC(NC(=O)CC(C)C)c1cccc([N+](=O)[O-])c1 do in these assays?
HePTP inh: 56*

What do the screens show for `O=C(/C=C/c1ccc(-c2cc(Cl)ccc2Cl)o1)c1ccco1`?
HePTP inh: 60*

How did O=C(O)c1cccc2c1NC(c1cccc3ccccc13)C1CC=CC21 (centres undefined) do in these assays?
HePTP inh: 102*

How did Cc1ccc(-c2nc3cc(Cl)ccc3o2)cc1NC(=O)C(Cl)(Cl)Cl do in these assays?
HePTP inh: 53*

Results for CCOC(=O)c1ccccc1NC(=O)COc1ccc(Cl)cc1C ?
HePTP inh: 0

How did CC(=O)c1sc(NC(=O)C2COc3ccccc3O2)nc1C (centres undefined) do in these assays?
HePTP inh: 7; JNK3 blocker: 9; HEK293 NFkB inh: -12; MMP-13 inhibitor: -3

Results for CCOC(=O)c1ccc(N2NC(=O)/C(=C/c3cc(Br)ccc3O)C2=O)cc1 ?
HePTP inh: 75*

What do the screens show for `Cc1ccc([N+](=O)[O-])c2c1NCC1CC=CC21` (centres undefined)?
HePTP inh: 9

How did COc1cccc2c1NC(c1ccc(Cl)cc1)C1CC=CC21 (centres undefined) do in these assays?
HePTP inh: 6

What do the screens show for `O=C(O)CCN1C(=O)/C(=C/c2cn(-c3ccccc3)nc2-c2cccc([N+](=O)[O-])c2)SC1=S`?
HePTP inh: 6

What do the screens show for `COC(=O)C1=NN(C(=O)c2cccc(Br)c2)C(O)(c2ccc(Cl)cc2)C1` (centres undefined)?
HePTP inh: -10

Results for C#CCOc1ccc(/C=C2\C(=O)NC(=O)N(c3ccc(Br)c(C)c3)C2=O)cc1 ?
HePTP inh: 7

What do the screens show for `O=C1NN(c2ccccc2)C(=O)/C1=C/c1ccc([N+](=O)[O-])o1`?
HePTP inh: 103*

What do the screens show for `CCCCCCN1C=CC(=C2C(=O)c3ccccc3C2=O)C=C1`?
HePTP inh: -4

Results for O=C(NC(NC(=O)c1ccccc1)c1cccc([N+](=O)[O-])c1)c1ccccc1 ?
HePTP inh: 104*

Results for CCOC(=O)c1c(C)[nH]c2ccc(O)cc12 ?
HePTP inh: 8; JNK3 blocker: 18*; HEK293 NFkB inh: 9; MMP-13 inhibitor: 2

How did COc1ccc(CCNC(=O)/C=C/c2ccc([N+](=O)[O-])cc2)cc1 do in these assays?
HePTP inh: 75*

What do the screens show for `C=CCOc1ccc2c(C)cc(=O)oc2c1I`?
HePTP inh: 104*

Results for O=C(O)CN1C(=O)/C(=C2\SC(=S)NC2=O)c2ccccc21 ?
HePTP inh: -9

Results for CCOC(=O)C1=NN(C(=O)c2cccc([N+](=O)[O-])c2)C(O)(c2ccc(Cl)cc2)C1 (centres undefined) ?
HePTP inh: 104*

What do the screens show for `Cc1cc(NC(=O)COC(=O)c2n[nH]c3ccccc23)no1`?
HePTP inh: 4; JNK3 blocker: 23*; HEK293 NFkB inh: 9; MMP-13 inhibitor: -13

Results for FC(F)(F)c1ccc2nnc(-c3cc(Br)ccc3OCc3ccccc3)n2c1 ?
HePTP inh: 55*

Results for CC(Sc1ccc2ccccc2n1)C(=O)O (centres undefined) ?
HePTP inh: 3; JNK3 blocker: 39*; MMP-13 inhibitor: 1

What do the screens show for `COc1cc(C(=O)N2CCN(c3cc(Cl)ccc3Cl)CC2)cc(OC)c1OC`?
HePTP inh: 1; JNK3 blocker: -3; HEK293 NFkB inh: 43*; MMP-13 inhibitor: 6

Results for COc1cccc(C2/C(=C(\O)c3ccc(F)cc3)C(=O)C(=O)N2CCCCCC(=O)O)c1 (centres undefined) ?
HePTP inh: -24

Results for COc1ccccc1N1CCN(/N=C/c2ccc(-c3ccccc3)cc2)CC1 ?
HePTP inh: -1

How did O=C(NCc1ccc2c(c1)OCO2)c1cccc(C(=O)NCc2ccc3c(c2)OCO3)c1 do in these assays?
HePTP inh: 12; JNK3 blocker: -3; HEK293 NFkB inh: 15; MMP-13 inhibitor: 21*

What do the screens show for `O=[N+]([O-])c1cccc2c1NC(c1ccc(Cl)cc1)C1CC=CC21` (centres undefined)?
HePTP inh: 104*

Results for Cc1cccc(-n2ncc3c(N(C)C4CCCCC4)ncnc32)c1 ?
HePTP inh: 9; JNK3 blocker: 0; HEK293 NFkB inh: 62*; MMP-13 inhibitor: 1

What do the screens show for `Cc1nc(/N=C(/N)NC(=O)c2ccccc2N)nc2ccccc12`?
HePTP inh: -9

How did COc1ccc(Br)cc1CN1CCN(Cc2cccn2C)CC1 do in these assays?
HePTP inh: 8

What do the screens show for `COc1cc(CN2CCN(S(C)(=O)=O)CC2)cc(OC)c1O`?
HePTP inh: 1
